In BindingDB's records for doi:10.1021/acsmedchemlett.9b00225 (University of Minnesota Twin Cities, 2019):

Assays:
[1] = biological target: 5-hydroxytryptamine receptor 2B (Homo sapiens, UniProt P41595); experiment: Displacement of [3H]-LSD from human recombinant 5-HT2B receptor stably expressed in HEK cells after 90 mins by microbeta scintillation counting method
Procedure, shortened: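 Radioligand binding run by the NIMH Psychoactive Drug Screening Program. Otherwise Ki comes from sigmoidal curve fits of triplicate measurements in a single experiment, or is averaged over repeated experiments each run in triplicate.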

[2] = biological target: Sigma non-opioid intracellular receptor 1 (Homo sapiens, UniProt Q99720); experiment: Displacement of [3H]-Pentazocine from human recombinant sigma1 receptor expressed in HEKT cells after 90 mins by microbeta scintillation counting method
Sequence of Sigma non-opioid intracellular receptor 1 (Q99720 whole entry): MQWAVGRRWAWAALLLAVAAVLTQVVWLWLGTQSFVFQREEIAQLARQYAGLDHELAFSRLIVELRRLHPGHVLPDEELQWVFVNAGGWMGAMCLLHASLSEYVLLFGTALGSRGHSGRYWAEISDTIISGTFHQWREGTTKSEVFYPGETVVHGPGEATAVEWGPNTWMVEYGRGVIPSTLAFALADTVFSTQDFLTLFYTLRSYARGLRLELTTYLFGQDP

Sequence of 5-hydroxytryptamine receptor 2B (P41595 whole entry): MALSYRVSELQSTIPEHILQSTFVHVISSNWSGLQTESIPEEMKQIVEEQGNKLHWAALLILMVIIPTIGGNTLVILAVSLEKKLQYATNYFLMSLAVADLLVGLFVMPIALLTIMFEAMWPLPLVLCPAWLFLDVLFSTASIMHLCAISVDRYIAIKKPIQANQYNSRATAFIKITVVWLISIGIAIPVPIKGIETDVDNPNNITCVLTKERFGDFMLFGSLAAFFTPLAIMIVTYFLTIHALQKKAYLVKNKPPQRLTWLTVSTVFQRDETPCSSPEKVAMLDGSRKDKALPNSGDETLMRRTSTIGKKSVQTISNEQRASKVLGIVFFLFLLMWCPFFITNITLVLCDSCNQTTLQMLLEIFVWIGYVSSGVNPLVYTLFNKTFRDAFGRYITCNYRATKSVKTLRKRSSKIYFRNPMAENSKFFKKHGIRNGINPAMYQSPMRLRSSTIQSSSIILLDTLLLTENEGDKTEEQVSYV

CC[C@H]1c2ccc3ccccc3c2OC[C@@]1(C)N
Ki [1]: 2.51 nM

CC[C@H]1c2cc(-c3ccccc3)ccc2OC[C@@]1(C)N
Ki [2]: 12.6 nM
